Reference: ChEMBL document CHEMBL1140918, “Candidate selection and preclinical evaluation of N-tert-butyl isoquine (GSK369796), an affordable and effective 4-aminoquinoline antimalarial for the 21st century” (J Med Chem, 2009)
Values belong to the molecule of their own block, whether it stands above or below them. Active and inactive are the calls of the source. The rule behind the calls is not given here.

Legend:
Cytochrome P450 1A2 = molecular target: T1, Cytochrome P450 1A2 (Homo sapiens, UniProt P05177); assay: Inhibition of human recombinant CYP1A2; assay type: ADME
T1 sequence (P05177 whole entry): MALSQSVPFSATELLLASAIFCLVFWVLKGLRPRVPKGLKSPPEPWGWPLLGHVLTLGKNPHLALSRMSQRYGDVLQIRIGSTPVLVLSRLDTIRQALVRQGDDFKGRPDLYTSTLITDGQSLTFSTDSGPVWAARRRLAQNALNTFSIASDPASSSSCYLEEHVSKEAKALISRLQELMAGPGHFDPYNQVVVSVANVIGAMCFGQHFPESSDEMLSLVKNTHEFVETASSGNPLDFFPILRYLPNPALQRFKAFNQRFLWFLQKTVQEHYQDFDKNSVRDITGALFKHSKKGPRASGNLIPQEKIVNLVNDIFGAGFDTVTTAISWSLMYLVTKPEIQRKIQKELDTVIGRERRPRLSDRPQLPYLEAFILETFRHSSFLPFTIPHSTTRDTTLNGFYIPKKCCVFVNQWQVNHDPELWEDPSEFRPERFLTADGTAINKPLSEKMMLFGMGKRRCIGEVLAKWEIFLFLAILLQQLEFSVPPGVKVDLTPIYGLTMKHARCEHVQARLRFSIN
How it was run: (§1)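 Concentration-dependent inhibition of major human cytochrome P450 isozymes (recombinant enzymes) was tested using fluorescent probe substrates. Mean IC50 values were reported.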

[1] = molecular target: Voltage-gated inwardly rectifying potassium channel KCNH2 (Homo sapiens, UniProt Q12809); assay: Inhibition of human cloned ERG
Voltage-gated inwardly rectifying potassium channel KCNH2, sequence (Q12809 whole entry): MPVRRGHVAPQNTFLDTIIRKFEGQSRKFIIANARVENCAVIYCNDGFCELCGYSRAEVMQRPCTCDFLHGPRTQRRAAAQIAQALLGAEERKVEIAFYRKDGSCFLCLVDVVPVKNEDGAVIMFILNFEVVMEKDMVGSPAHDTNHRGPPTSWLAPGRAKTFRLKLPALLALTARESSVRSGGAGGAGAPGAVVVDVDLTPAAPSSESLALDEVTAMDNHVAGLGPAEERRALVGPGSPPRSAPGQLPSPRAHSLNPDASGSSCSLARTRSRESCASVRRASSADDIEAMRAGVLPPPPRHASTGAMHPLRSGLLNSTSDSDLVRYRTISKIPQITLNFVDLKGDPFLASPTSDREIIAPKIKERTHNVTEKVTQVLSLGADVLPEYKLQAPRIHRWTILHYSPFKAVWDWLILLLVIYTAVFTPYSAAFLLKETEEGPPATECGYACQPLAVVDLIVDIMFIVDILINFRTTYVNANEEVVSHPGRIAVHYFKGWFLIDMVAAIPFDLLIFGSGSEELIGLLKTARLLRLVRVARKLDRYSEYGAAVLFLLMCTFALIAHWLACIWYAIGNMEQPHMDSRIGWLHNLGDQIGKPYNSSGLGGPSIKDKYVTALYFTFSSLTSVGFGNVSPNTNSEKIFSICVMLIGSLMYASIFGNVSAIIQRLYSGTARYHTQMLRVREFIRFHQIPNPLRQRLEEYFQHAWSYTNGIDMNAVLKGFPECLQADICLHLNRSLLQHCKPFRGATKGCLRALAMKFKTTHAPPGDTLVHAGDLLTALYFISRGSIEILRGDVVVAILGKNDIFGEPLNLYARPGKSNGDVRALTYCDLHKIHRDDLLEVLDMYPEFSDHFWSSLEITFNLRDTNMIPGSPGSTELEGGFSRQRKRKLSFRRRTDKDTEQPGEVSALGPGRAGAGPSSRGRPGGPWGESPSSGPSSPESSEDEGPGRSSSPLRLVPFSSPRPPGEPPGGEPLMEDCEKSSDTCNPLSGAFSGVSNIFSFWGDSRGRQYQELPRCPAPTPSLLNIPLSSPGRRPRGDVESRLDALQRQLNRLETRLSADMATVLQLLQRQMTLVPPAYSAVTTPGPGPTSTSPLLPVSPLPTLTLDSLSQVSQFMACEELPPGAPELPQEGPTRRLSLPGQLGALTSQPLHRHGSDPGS

[2] = Ratio of drug level in blood to plasma in human; assay type: ADME, cell-free; conditions: read-out: BPR
How it was run: (§2)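 Red blood cell association measured in vitro in whole blood from the species named, alongside plasma protein binding. Read-out is the ratio of drug concentration in whole blood to that in plasma.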

Mus musculus = organism: Mus musculus; assay: Protein binding in mouse; assay type: ADME, organism-based; conditions: in vivo
How it was run: (§3)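 Protein binding and blood-cell association were assessed in vitro in plasma or whole blood from preclinical species and humans.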

[3] = Clearance in iv and orally dosed dog blood; assay type: ADME, organism-based, Canis lupus familiaris; conditions: whole blood
How it was run: (§4)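 Single intravenous and oral doses were given to the mouse, rat, dog and/or monkey. Drug was measured in blood to derive blood clearance, elimination half-life and % oral bioavailability.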

[4] = Oral bioavailability in rat; assay type: ADME, organism-based; conditions: in vivo; how it was run: as §4
[5] = Oral bioavailability in mouse; assay type: ADME, organism-based; conditions: in vivo; how it was run: as §4
Cytochrome P450 3A4 [6] = molecular target: T2, Cytochrome P450 3A4 (Homo sapiens, UniProt P08684); assay: Inhibition of human recombinant CYP3A4 using phenyl-piperazinyl-methyl-benzyl-resofurin as substrate; assay type: ADME; how it was run: as §1
T2 sequence (P08684 whole entry): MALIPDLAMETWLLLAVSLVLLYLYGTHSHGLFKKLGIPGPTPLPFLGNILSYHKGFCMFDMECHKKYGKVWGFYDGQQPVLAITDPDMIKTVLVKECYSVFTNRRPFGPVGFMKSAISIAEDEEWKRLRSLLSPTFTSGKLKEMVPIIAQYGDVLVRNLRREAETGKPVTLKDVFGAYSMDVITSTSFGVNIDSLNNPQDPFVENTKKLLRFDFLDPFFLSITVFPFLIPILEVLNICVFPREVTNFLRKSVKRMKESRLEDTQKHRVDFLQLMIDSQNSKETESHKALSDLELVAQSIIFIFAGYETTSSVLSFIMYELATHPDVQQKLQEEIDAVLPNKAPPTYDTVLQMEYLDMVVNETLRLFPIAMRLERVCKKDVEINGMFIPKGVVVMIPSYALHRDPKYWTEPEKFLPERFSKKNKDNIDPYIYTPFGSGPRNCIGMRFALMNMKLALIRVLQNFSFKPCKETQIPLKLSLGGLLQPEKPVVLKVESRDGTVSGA

Homo sapiens = organism: Homo sapiens; assay: Protein binding in human; assay type: ADME, organism-based; conditions: in vivo; how it was run: as §3
Plasmodium berghei = assay: Antimalarial activity as reduced parasitaemia against Plasmodium berghei ANKA infected CD1 mice (Mus musculus) after 4 days; assay type: functional; conditions: 96 h
How it was run: (§5)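 Standard Peters 4-day test in female age-matched CD1 mice, randomised into groups of 5. Mice were infected iv on day 0 with 6.4 × 10^6 or 10.0 × 10^6 parasites (P. berghei or P. yoelii) from infected donors. Peripheral-blood parasitaemia was read by flow cytometry at day 4 and compared with vehicle-treated groups. Doses ranged up to 40 mg/kg.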

Plasmodium yoelii [7] = assay: Antimalarial activity as reduced parasitaemia against Plasmodium yoelii 17X infected CD1 mice (Mus musculus) after 4 days; assay type: functional; conditions: 96 h
[8] = Clearance in iv and orally dosed rat blood; assay type: ADME, organism-based; conditions: whole blood; how it was run: as §4
Plasmodium falciparum [9] = assay: Antimalarial activity against chloroquine-sensitive Plasmodium falciparum HB3 in human erythrocytes after 48 hrs by [3H]hypoxanthine uptake; assay type: functional, organism-based
How it was run: (§6)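 P. falciparum grown in human erythrocytes in RPMI 1640 with 25 mM HEPES, 32 mM NaHCO3 and 10% human serum, gassed 3% O2/4% CO2/93% N2. Assay at 2% parasitemia, 0.5% hematocrit, drug stocks in DMSO diluted in medium, in triplicate. After 24 h at 37 °C, [3H]-hypoxanthine added and incubation continued 24 h. Scintillation counting; IC50 by probit interpolation of log dose-response, three independent experiments.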

[10] = Clearance in iv and orally dosed mouse blood; assay type: ADME, organism-based; conditions: whole blood; how it was run: as §4
Cytochrome P450 2C8 = molecular target: T3, Cytochrome P450 2C8 (Homo sapiens, UniProt P10632); assay: Inhibition of human recombinant CYP2C8; assay type: ADME; how it was run: as §1
T3 sequence (P10632 whole entry): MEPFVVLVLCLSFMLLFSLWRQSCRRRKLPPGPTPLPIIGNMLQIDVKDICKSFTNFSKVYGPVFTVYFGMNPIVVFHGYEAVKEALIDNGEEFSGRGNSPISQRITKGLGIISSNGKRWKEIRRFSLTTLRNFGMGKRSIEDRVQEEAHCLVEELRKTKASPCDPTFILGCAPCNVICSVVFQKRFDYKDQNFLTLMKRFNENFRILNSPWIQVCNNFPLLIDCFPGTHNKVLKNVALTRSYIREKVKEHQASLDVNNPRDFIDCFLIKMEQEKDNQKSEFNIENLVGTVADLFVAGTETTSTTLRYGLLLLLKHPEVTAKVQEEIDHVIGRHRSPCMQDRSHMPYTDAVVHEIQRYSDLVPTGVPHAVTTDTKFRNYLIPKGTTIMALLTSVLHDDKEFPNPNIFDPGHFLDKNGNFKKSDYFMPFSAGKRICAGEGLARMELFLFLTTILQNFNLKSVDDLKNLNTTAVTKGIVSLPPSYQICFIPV

[11] = Ratio of drug level in blood to plasma in dog; assay type: ADME, cell-free, Canis lupus familiaris; conditions: read-out: BPR; how it was run: as §2
Cytochrome P450 2C9 = Cytochrome P450 2C9 (Homo sapiens, UniProt P11712); assay: Inhibition of human recombinant CYP2C9; assay type: ADME; how it was run: as §1
Cytochrome P450 2C9, sequence (P11712 whole entry): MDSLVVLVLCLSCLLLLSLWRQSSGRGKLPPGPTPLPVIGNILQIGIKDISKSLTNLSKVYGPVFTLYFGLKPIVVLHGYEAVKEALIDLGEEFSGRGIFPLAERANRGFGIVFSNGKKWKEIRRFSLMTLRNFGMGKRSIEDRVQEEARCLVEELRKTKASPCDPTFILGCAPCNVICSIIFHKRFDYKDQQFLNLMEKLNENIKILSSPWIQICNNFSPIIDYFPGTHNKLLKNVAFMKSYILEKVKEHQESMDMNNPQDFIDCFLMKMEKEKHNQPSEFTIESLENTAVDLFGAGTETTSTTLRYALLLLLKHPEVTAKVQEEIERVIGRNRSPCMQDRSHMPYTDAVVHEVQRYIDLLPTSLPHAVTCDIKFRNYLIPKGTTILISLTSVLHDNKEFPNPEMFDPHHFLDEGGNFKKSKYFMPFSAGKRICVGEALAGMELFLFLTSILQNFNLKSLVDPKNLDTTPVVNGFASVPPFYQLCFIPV

Heme [12] = assay: Binding affinity to heme in DMSO assessed as equilibrium constant by UV-visible spectrophotometry; parameters: scale not given here
How it was run: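 Haem titrations were run in buffered 40% DMSO so that haem stays monomeric and aggregation and μ-oxo dimer formation are minimised. Binding data were fitted mathematically to two alternative binding-process models to pick the best fit.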

Cytochrome P450 3A4 [13] = molecular target: T2, Cytochrome P450 3A4; assay: Inhibition of human recombinant CYP3A4 using […] as substrate; assay type: ADME
Cytochrome P450 2C19 = Cytochrome P450 2C19 (Homo sapiens, UniProt P33261); assay: Inhibition of human recombinant CYP2C19; assay type: ADME; how it was run: as §1
Cytochrome P450 2C19, sequence (P33261 whole entry): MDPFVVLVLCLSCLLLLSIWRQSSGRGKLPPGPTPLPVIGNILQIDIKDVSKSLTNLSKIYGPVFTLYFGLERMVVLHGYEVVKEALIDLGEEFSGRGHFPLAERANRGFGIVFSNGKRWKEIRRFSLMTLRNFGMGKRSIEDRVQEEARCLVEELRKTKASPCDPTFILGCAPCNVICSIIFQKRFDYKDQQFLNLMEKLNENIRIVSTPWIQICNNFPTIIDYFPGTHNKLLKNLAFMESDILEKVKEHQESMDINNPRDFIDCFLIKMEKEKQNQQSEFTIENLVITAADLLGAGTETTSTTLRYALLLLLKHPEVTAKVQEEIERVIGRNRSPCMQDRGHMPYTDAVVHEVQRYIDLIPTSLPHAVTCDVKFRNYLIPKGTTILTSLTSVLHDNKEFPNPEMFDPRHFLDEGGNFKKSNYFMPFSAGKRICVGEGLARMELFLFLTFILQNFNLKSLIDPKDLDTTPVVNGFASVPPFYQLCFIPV

Plasmodium yoelii [14] = assay: Antimalarial activity as ED100 in peripheral blood at day 23 against Plasmodium yoelii 17X infected CD1 mice (Mus musculus); assay type: functional
[15] = Clearance in iv and orally dosed monkey blood; assay type: ADME, organism-based, Macaca mulatta; conditions: rhesus monkey, whole blood; how it was run: as §4
[16] = Elimination half life in orally dosed monkey; assay type: ADME, organism-based, Macaca mulatta; conditions: rhesus monkey, in vivo, po; read-out: beta t1/2 (converted); how it was run: as §4
Plasmodium falciparum [17] = assay: Antimalarial activity against chloroquine-sensitive Plasmodium falciparum 3D7 in human erythrocytes after 48 hrs by [3H]hypoxanthine uptake; assay type: functional, organism-based; how it was run: as §6
[18] = Elimination half life in orally dosed mouse; assay type: ADME, organism-based; conditions: in vivo, po, read-out: beta t1/2 (converted); how it was run: as §4
Cytochrome P450 2D6 = Cytochrome P450 2D6 (Homo sapiens, UniProt P10635); assay: Inhibition of human recombinant CYP2D6; assay type: ADME; how it was run: as §1
Cytochrome P450 2D6, sequence (P10635 whole entry): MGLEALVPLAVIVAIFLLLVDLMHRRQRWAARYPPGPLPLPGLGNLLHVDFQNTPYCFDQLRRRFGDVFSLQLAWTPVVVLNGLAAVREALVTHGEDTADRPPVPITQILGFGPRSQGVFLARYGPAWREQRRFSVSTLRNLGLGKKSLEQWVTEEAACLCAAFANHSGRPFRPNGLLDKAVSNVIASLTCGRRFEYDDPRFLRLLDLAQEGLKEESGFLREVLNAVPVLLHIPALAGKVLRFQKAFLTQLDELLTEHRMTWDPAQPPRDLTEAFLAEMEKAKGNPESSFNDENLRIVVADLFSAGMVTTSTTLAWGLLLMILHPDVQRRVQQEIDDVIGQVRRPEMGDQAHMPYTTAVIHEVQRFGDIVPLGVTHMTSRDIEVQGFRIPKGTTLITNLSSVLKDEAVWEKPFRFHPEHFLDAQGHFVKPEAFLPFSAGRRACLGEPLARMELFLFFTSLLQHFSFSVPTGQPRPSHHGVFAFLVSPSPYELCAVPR

[19] = Oral bioavailability in monkey; assay type: ADME, organism-based, Macaca mulatta; conditions: rhesus monkey, in vivo; how it was run: as §4
Plasmodium falciparum [20] = assay: Antimalarial activity against chloroquine-resistant Plasmodium falciparum K1 in human erythrocytes after 48 hrs by [3H]hypoxanthine uptake; assay type: functional, organism-based; how it was run: as §6
[21] = Oral bioavailability in dog; assay type: ADME, organism-based, Canis lupus familiaris; conditions: in vivo; how it was run: as §4
Plasmodium yoelii [22] = assay: Antimalarial activity as reduced parasitaemia at day 4 against Plasmodium yoelii 17X infected CD1 mice (Mus musculus) at 40 mg/kg; assay type: functional, organism-based; parameters: dose 40 mg/kg; how it was run: as §5
Heme [23] = assay: Binding affinity to heme in 20 mM SDS surfactant assessed as equilibrium constant by UV-visible spectrophotometry
Heme [24] = assay: Binding affinity to heme in 1.2 mM TX-100 surfactant assessed as equilibrium constant by UV-visible spectrophotometry
Heme [25] = assay: Binding affinity to heme in 50 mM SDS surfactant assessed as equilibrium constant by UV-visible spectrophotometry
Rhesus monkey = assay: Toxicity in monkey assessed as increase in QTc interval; assay type: organism-based, Macaca mulatta; conditions: in vivo
How it was run: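 Repeat-dose toxicity studies in monkeys, with QTc intervals and ECG rhythm monitored.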

Heme [26] = assay: Binding affinity to heme in 20 mM CTAB surfactant assessed as equilibrium constant by UV-visible spectrophotometry
Heme [27] = assay: Binding affinity to heme in […] CTAB surfactant assessed as equilibrium constant by UV-visible spectrophotometry
Heme [28] = assay: Binding affinity to heme in 5 mM CTAB surfactant assessed as equilibrium constant by UV-visible spectrophotometry
Plasmodium yoelii [29] = assay: Antimalarial activity as ED100 in peripheral blood against Plasmodium yoelii 17X infected CD1 mice (Mus musculus) after 4 days; assay type: functional

Structure (SMILES): CC(C)(C)NCc1ccc(Nc2ccnc3cc(Cl)ccc23)cc1O [GSK-369796]
- IC50 (Cytochrome P450 1A2): 29 µM
- IC50 [1]: 7.5 µM
- blood plasma ratio [2]: 1.2
- Activity (Mus musculus): 93%
- clearance [3]: 6.3 mL/min/kg
- bioavailability [4]: 89%
- bioavailability [5]: 100%
- IC50 (Cytochrome P450 3A4 [6]): > 100 µM
- Activity (Homo sapiens): 88%
- ED50 (Plasmodium berghei): 2.8 mg/kg
- ED90 (Plasmodium berghei): 4.7 mg/kg
- ED50 (Plasmodium yoelii [7]): 3.8 mg/kg
- ED90 (Plasmodium yoelii [7]): 5.4 mg/kg
- clearance [8]: 26 mL/min/kg
- IC50 (Plasmodium falciparum [9]): 0.0126 µM
- clearance [10]: 17 mL/min/kg
- IC50 (Cytochrome P450 2C8): 23 µM
- blood plasma ratio [11]: 15
- IC50 (Cytochrome P450 2C9): ≥ 90 µM
- Activity (Heme [12]): 5.23
- IC50 (Cytochrome P450 3A4 [13]): Active
- IC50 (Cytochrome P450 2C19): 24 µM
- Activity (Plasmodium yoelii [14]): 20 mg/kg
- clearance [15]: 14.5 mL/min/kg
- half-life [16]: 11 h
- IC50 (Plasmodium falciparum [17]): 0.0112 µM
- half-life [18]: 3 h
- IC50 (Cytochrome P450 2D6): 3 µM
- bioavailability [19]: 100%
- IC50 (Plasmodium falciparum [20]): 0.0132 µM
- bioavailability [21]: 68%

Structure (SMILES): CCN(CC)Cc1ccc(Nc2ccnc3cc(Cl)ccc23)cc1O [ISOQUINE]
- IC50 [1]: 3.9 µM
- clearance [3]: 151 mL/min/kg
- ED50 (Plasmodium berghei): 3.7 mg/kg
- ED90 (Plasmodium berghei): 5.3 mg/kg
- IC50 (Plasmodium falciparum [9]): 0.0126 µM
- Activity (Plasmodium yoelii [22]): inactive
- IC50 (Cytochrome P450 3A4 [13]): Active
- IC50 (Plasmodium falciparum [17]): 0.0116 µM
- IC50 (Plasmodium falciparum [20]): 0.0176 µM

Structure (SMILES): CC(C)(C)NCc1cc(Nc2ccnc3cc(Cl)ccc23)ccc1F
- Activity (Plasmodium yoelii [22]): inactive

- Activity (Heme [12]): 4.4
Structure (SMILES): C=C[C@H]1CN2CC[C@H]1C[C@H]2[C@H](O)c1ccnc2ccc(OC)cc12

- Activity (Heme [23]): 4.4
- Activity (Heme [24]): 6.23
- Activity (Heme [25]): 3.8
- Activity (Heme [12]): 5.3
- Activity (Heme [26]): 4.7
- Activity (Heme [27]): 4
- Activity (Heme [28]): 4.69
Structure (SMILES): CCN(CC)CCCC(C)Nc1ccnc2cc(Cl)ccc12 (stereo not drawn) [CHLOROQUINE]
- ED50 (Plasmodium yoelii [7]): 3.3 mg/kg
- ED90 (Plasmodium yoelii [7]): 4.4 mg/kg
- Activity (Rhesus monkey): Toxic
- Activity (Plasmodium yoelii [29]): >40 mg/kg
